Active and inactive are the calls of the source. The calls are words filed in the database; no cut-off is given here.
Assays:
[1] = organism: Bos taurus; assay: Competitive inhibition of calf DNA polymerase alpha using dTTP as substrate up to 30 uM by Lineweaver-Burk plot analysis
Summary of the method: (§1)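 Kinetics ran in the standard pol assay at 37 °C for 60 min. Either poly(dA)/oligo(dT)18 (A/T = 2/1) or dTTP was varied, with inhibitor at 0, 10, 20 and 30 μM. Km and Vmax came from Lineweaver–Burk plots and Ki from Dixon plots. Pol α was purified from calf thymus by immunoaffinity chromatography.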

[2] = target: T1, DNA polymerase kappa (Homo sapiens, UniProt Q9UBT6); assay: Competitive inhibition of human C-terminal-His6-tagged DNA polymerase kappa expressed in Escherichia coli using dTTP as substrate by Dixon plot analysis; summary of the method: as §1
T1 sequence (Q9UBT6 whole entry): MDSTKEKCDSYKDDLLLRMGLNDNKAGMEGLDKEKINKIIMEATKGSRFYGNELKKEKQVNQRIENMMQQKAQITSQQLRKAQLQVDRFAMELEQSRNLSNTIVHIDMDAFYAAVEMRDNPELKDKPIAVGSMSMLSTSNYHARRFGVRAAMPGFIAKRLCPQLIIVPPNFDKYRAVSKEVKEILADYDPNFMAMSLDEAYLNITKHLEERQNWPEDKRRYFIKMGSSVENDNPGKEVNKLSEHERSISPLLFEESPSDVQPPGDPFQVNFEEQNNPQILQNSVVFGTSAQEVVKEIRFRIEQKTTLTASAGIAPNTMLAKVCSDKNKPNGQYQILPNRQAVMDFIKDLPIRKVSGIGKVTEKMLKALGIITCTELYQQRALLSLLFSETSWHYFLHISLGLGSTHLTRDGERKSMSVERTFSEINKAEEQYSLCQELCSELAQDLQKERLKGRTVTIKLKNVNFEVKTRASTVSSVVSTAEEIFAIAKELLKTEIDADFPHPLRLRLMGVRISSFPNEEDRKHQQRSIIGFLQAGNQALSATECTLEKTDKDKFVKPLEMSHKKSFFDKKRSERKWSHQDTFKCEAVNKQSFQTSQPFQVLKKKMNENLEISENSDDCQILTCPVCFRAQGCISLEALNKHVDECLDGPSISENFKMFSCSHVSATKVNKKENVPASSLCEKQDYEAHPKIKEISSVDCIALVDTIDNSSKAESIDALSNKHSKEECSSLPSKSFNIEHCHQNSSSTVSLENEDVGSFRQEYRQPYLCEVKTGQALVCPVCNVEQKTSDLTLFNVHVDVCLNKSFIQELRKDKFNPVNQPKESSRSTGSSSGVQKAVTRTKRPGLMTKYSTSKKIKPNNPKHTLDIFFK

[3] = Competitive inhibition of calf DNA polymerase alpha using dTTP as substrate by Dixon plot analysis; set-up: species or system Bos taurus; summary of the method: as §1
[4] = target: T1, DNA polymerase kappa; assay: Non-competitive inhibition of human C-terminal-His6-tagged DNA polymerase kappa expressed in Escherichia coli using ploy(dA)/oligo(dT)18 as substrate by Dixon plot analysis; summary of the method: as §1
[5] = organism: Bos taurus; assay: Non-competitive inhibition of calf DNA polymerase alpha using ploy(dA)/oligo(dT)18 as substrate up to 30 uM by Lineweaver-Burk plot analysis; summary of the method: as §1

C/C=C/C1=CC2=CC(=O)[C@@](C)(OC(=O)c3c(C)cc(O)cc3O)[C@@H](O)[C@@H]2CO1 [PINOPHILIN A]
inhibition [1]: Active
Ki [2]: 9.85 µM
Ki [3]: 9.6 µM
Ki [4]: 18.1 µM
inhibition [5]: Active

From ChEMBL document CHEMBL2010709, “Pinophilins A and B, inhibitors of mammalian A-, B-, and Y-family DNA polymerases and human cancer cell proliferation” (J Nat Prod, 2012)
